Laboratory results taken from ChEMBL document CHEMBL1140167, “Meroditerpenoids from the brown alga Sargassum siliquastrum” (J Nat Prod, 2008).
pIC50: −log10 of the molar value. Values after ≈ are worked out from the molar mass of the structure shown. Blank lines part the entries; values can stand above or below the compound they belong to.

Experiments:
Isocitrate lyase = Isocitrate lyase (Candida albicans, UniProt Q9P8Q7); test: Inhibition of Candida albicans isocitrate lyase
[1] = Inhibition of Staphylococcus aureus sortase A
[2] = tested on: Radical scavenging activity; test: Antioxidant activity assessed as DPPH radical scavenging activity; assay type: functional
Procedure, shortened: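 DPPH radical-scavenging test; activity expressed as RC50, reported in µg/mL.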

Chain of Isocitrate lyase (Q9P8Q7 whole entry): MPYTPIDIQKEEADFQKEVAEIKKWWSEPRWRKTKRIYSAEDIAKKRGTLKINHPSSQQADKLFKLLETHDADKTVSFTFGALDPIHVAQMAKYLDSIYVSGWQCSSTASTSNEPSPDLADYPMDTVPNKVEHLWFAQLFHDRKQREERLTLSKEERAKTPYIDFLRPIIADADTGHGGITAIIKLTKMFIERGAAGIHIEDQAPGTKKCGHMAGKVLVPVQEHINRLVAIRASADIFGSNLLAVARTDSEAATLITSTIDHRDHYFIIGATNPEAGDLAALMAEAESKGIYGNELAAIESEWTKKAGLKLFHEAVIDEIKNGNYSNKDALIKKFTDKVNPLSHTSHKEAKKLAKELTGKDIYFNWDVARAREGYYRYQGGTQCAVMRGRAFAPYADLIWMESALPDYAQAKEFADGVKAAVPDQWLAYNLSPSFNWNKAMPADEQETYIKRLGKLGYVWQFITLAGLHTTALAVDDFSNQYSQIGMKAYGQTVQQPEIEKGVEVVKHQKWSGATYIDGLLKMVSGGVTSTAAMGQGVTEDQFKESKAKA

SMILES: CC(C)=CCC/C(=C/CC/C(C)=C/CC/C(C)=C/Cc1cc(O)cc(C)c1O)C(=O)O [SARGAHYDROQUINOIC ACID]
pIC50 (Isocitrate lyase): 3.93
IC50 [1]: > 200 µg/mL
RC50 [2]: 0.17 µg/mL

SMILES: C=CC(C)(CC/C=C(\C)CCCC(C)[C@@H](O)C(=O)C=C(C)C)Oc1ccc(O)cc1CC(=O)OC (some centres not stated)
IC50 [1]: > 200 µg/mL
RC50 [2]: 17.2 µg/mL

SMILES: COC(=O)Cc1cc(O)cc(C/C=C(/C)CC/C=C(\C)CC/C=C(\C)C(=O)[C@@H](O)C=C(C)C)c1O
IC50 [1]: 23 µg/mL (≈ 47.5 µM)
RC50 [2]: 0.33 µg/mL

SMILES: C=CC(C)(CC/C=C(\C)CCCC(C)C(O)C(=O)C=C(C)C)Oc1ccc(O)cc1CC(=O)OC (configuration not stated)
IC50 [1]: > 200 µg/mL
RC50 [2]: 9.12 µg/mL

SMILES: COC(=O)Cc1cc(O)cc(C/C=C(/C)CCC(=O)C(C)CC/C=C(\C)C[C@H](O)C=C(C)C)c1O (some centres not stated)
IC50 [1]: 23 µg/mL (≈ 47.3 µM)
RC50 [2]: 0.1 µg/mL

SMILES: C=CC(C)(CC/C=C(\C)CC/C=C(\C)C(=O)[C@@H](O)C=C(C)C)Oc1ccc(O)cc1CC(=O)OC (some centres not stated)
pIC50 (Isocitrate lyase): 3.99
IC50 [1]: > 200 µg/mL
RC50 [2]: 12.6 µg/mL

SMILES: C=CC(C)(CC/C=C(\C)CCCC(C)C(=O)[C@@H](O)C=C(C)C)Oc1ccc(O)cc1CC(=O)OC (some centres not stated) [NAHOCOL A]
IC50 [1]: > 200 µg/mL
RC50 [2]: 11.3 µg/mL

SMILES: C=CC(C)(CC/C=C(\C)CC/C=C(\C)[C@H](O)C(=O)C=C(C)C)Oc1ccc(O)cc1CC(=O)OC (some centres not stated)
pIC50 (Isocitrate lyase): 3.99
IC50 [1]: > 200 µg/mL
RC50 [2]: 14.7 µg/mL

SMILES: COC(=O)CC1(C/C=C(\C)CC/C=C(\C)CC/C=C(\C)[C@@H](O)[C@@H](O)C=C(C)C)CC(=O)C=CC1=O (some centres not stated)
IC50 [1]: 23 µg/mL (≈ 47.3 µM)
RC50 [2]: > 300 µg/mL

SMILES: COC(=O)Cc1cc(O)cc(C/C=C(\C)CC/C=C(\C)CC/C=C(\C)C(=O)[C@@H](O)C=C(C)C)c1O
IC50 [1]: 23 µg/mL (≈ 47.5 µM)
RC50 [2]: 0.31 µg/mL

SMILES: COC(=O)Cc1cc(O)cc(C/C=C(\C)CC/C=C(\C)CCCC(C)C(=O)[C@@H](O)C=C(C)C)c1O (some centres not stated)
IC50 [1]: 23 µg/mL (≈ 47.3 µM)
RC50 [2]: 0.3 µg/mL

SMILES: C=CC(C)(CC/C=C(\C)CCCC(C)C(O)/C=C/C(=C)C)Oc1ccc(O)cc1CC(=O)OC (configuration not stated)
pIC50 (Isocitrate lyase): 3.97
IC50 [1]: > 200 µg/mL
RC50 [2]: 12.4 µg/mL

SMILES: C=CC(C)(CC/C=C(\C)CC/C=C(/C)[C@H](O)C(=O)C=C(C)C)Oc1ccc(O)cc1CC(=O)OC (some centres not stated)
pIC50 (Isocitrate lyase): 3.99
IC50 [1]: > 200 µg/mL
RC50 [2]: 23.2 µg/mL

SMILES: CC(C)=CC(O)C(=O)/C(C)=C/CC/C(C)=C/CCC(C)(O)CCc1cc(O)cc(C)c1O (configuration not stated)
pIC50 (Isocitrate lyase): 3.95
IC50 [1]: > 200 µg/mL
RC50 [2]: 0.24 µg/mL

SMILES: C=CC(C)(CC/C=C(\C)C[C@@H]1C=C(C)C(=O)[C@H]1C=C(C)C)Oc1ccc(O)cc1CC(=O)OC (some centres not stated)
pIC50 (Isocitrate lyase): 3.97
IC50 [1]: > 200 µg/mL
RC50 [2]: 11.7 µg/mL

Second part, led by results:

IC50 [1]: > 200 µg/mL
SMILES: C=CC(C)(CC/C=C(\C)CC/C=C(\C)[C@@H](O)[C@@H](O)C=C(C)C)Oc1ccc(O)cc1CC(=O)OC (some centres not stated) [NAHOCOL D1]
RC50 [2]: 18.5 µg/mL

IC50 [1]: > 200 µg/mL
SMILES: C=CC(C)(CC/C=C(\C)CC/C=C(\C)[C@@H](O)[C@H](O)C=C(C)C)Oc1ccc(O)cc1CC(=O)OC (some centres not stated) [NAHOCOL D2]
RC50 [2]: 12.4 µg/mL

IC50 [1]: 23 µg/mL (≈ 47.3 µM)
SMILES: COC(=O)Cc1cc(O)cc(C/C=C(\C)CC/C=C(\C)CC/C=C(\C)[C@@H](O)[C@@H](O)C=C(C)C)c1O [ISONAHOCOL D2]
RC50 [2]: 0.12 µg/mL

IC50 [1]: > 200 µg/mL
SMILES: C=CC(C)(CC/C=C(\C)CCCC(C)C(=O)[C@H](O)C=C(C)C)Oc1ccc(O)cc1CC(=O)OC (some centres not stated) [NAHOCOL A1]
RC50 [2]: 12.7 µg/mL

IC50 [1]: 23 µg/mL (≈ 47.3 µM)
SMILES: COC(=O)Cc1cc(O)cc(C/C=C(/C)CC/C=C(\C)CC/C=C(\C)[C@@H](O)[C@@H](O)C=C(C)C)c1O [ISONAHOCOL D1]
RC50 [2]: 0.13 µg/mL
